Reference: ChEMBL document CHEMBL4513216, “Probing the Open Global Health Chemical Diversity Library for Multistage-Active Starting Points for Next-Generation Antimalarials” (ACS Infect Dis, 2020)

Experiment: Toxicity liver stage against HepG2, at 10uM
Assay type: cell-based
Set-up: test concentration 10 uM, cell line HepG2-A16-CD81EGFP
Settings: human, HepG2-A16-CD81EGFP cells; read-out: INHIBITION
Method in brief: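 Uninfected HepG2-A16-CD81EGFP cells, 3 × 10^3 per well, 1536-well, plated on prespotted compound at 10 μM final, parasite-free screening media added to match infected plates; puromycin 10 μM positive, DMSO 0.5% negative; run in parallel with 48 h PbLuc assay at 37 °C, 5% CO2; viability by CellTiter-Glo luminescence, normalized to controls.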

Compound	cytotoxicity at 10 µM [%]
c1cc(CN2CCOC[C@H]2c2nc(-c3ccncc3)c[nH]2)ccn1	-2.65
CCNC(=O)N1C[C@@H]2OCC(=O)N(CC3CC3)[C@@H]2C1	0.434
CCCSc1ncccc1C(=O)NCc1ccc(S(N)(=O)=O)cc1	6.02
O=C(CCc1nc2cc(Br)cnc2[nH]1)NCCCn1ccnc1	0.905
CC(C)n1cc(C(=O)NCCCn2ccnc2)c2n[nH]c(=O)c-2c1	-4.17
Cc1nn(C)c(C)c1S(=O)(=O)NCC1CCN(c2ccccn2)CC1	6.5
Cn1cc(C(=O)Nc2ccc3c(c2)CN(C(=O)C2CC2)CC3)nn1	4.59
C[C@H]1C[C@H]2CN(S(=O)(=O)c3ccc(F)cc3)CC[C@H]2O1	1.79
CCN1CCC2(CC1)CN(CCO)c1ccccc12	-0.173
CC(C)NC(=O)N1CCC(c2nnc3ccc(C(=O)N(C)C)cn23)C1 (configuration not stated)	8.79
COCC1c2nnn(CC3CC3)c2CCN1C(=O)N1CCCC1 (configuration not stated)	-131
CCOCC(=O)N1Cc2nccn2CC(CN(C)C)C1 (configuration not stated)	-124
CNc1oc(-c2ccc(OC)c(S(=O)(=O)N3CCCC3)c2)nc1C#N	3.33
O=C(COCC(=O)N(c1ccccc1)c1ccccc1)N1CCCC1	10.9
CCCn1nc(C)c2c(C(F)F)cc(=O)n(CC(=O)O)c21	1.76
Cc1nc(NC2CC(C)(C)NC(C)(C)C2)c2c(n1)c(C)nn2C	-11.5
Cc1ccnn1C(C)C(=O)Nc1cc(-c2ccncc2)[nH]n1 (configuration not stated)	-10.7
CNC(=O)c1sc2ncccc2c1C1CCN(C(=O)CCOC)C1 (configuration not stated)	6.42
CNc1ccc(C2CN(c3nc(C)cc(C)n3)CCO2)nc1 (configuration not stated)	0.575
CCC(=O)N1CCc2c(O)nc(C3CCCCN3C(=O)C3CC3)nc2C1 (configuration not stated)	3.3
CCn1cc(S(=O)(=O)N2CCCCCC2c2cc(C)no2)cn1 (configuration not stated)	8.24
CNc1nccc(C2CCCCN2Cc2cnn3cccnc23)n1 (configuration not stated)	0.247
Cc1nccc(N2CCCC(C)(c3[nH]ncc3C(N)=O)C2)n1 (configuration not stated)	1.86

Compound	cytotoxicity at 10 µM [%]
Cc1cccc(C2CCCN2S(=O)(=O)N(C)C)n1 (configuration not stated)	-5.5
CC(=O)NC[C@]1(O)CCN(C(=O)c2ccc(C)c(F)c2)C[C@H]1O	-2.78
COc1ccnc(N(C)Cc2c(C)noc2C)n1	-3.84
CCNc1nnc(SCc2nnc(C(C)(C)C)o2)s1	-1.79
CC(NC(=O)Nc1ccc(-c2csnn2)cc1)C(=O)NC(C)(C)C (configuration not stated)	9.11
CCN1CCN(C(=O)c2cc(F)cc3nc(C)c(C)nc23)CC1	-2.25
FC(F)(F)CCN(Cc1ccon1)C1CCCC1	1.87
CN(CC(=O)NCCc1cc2ccccc2o1)S(C)(=O)=O	6.56
CCOC(=O)C1(NC(=O)CCNc2cc(C)ccc2OC)CCCCC1	6.47
CN(Cc1nc(C(F)(F)F)cs1)C(=O)CCc1cccnc1	9.75
Cn1c(CCCNC(=O)Nc2cn[nH]c2)nc2ccccc21	21.9
CCn1c(C)cc(C(=O)N2CCC(NC(=O)c3cc(C)no3)CC2)c1C	-1.1
CN(C)C(=O)c1cccc(CCNc2ccccc2S(C)(=O)=O)c1	11.5
CC1CCC(NC(=O)CNC2(c3cccc(Br)c3)CCOCC2)CC1 (configuration not stated)	2.94
N#Cc1cccnc1N1CCC(OCCc2ccccc2)CC1	-11
CC(NC(=O)Nc1ccc(S(C)(=O)=O)cc1)c1ccc2c(c1)CC(=O)N2 (configuration not stated)	0.0793
CC(C)(C)NC(=O)CN1CCCN(Cc2ccc(C#N)cc2)CC1	-4.78
Cc1ccccc1-c1noc(CN2CCC(c3ccn[nH]3)CC2)n1	1.98
CC(C)C(C(=O)N1CCN(Cc2cscn2)CC1)n1cncn1 (configuration not stated)	7.89
O=C(c1ncoc1C1CCCO1)N1CCC2(CCCCC2)CC1 (configuration not stated)	-7
CNC(=O)c1ccc(=O)n(Cc2csc(C(C)(C)C)n2)c1	6.8
Cc1cc(C(=O)N2CCC(NC(=O)c3cccnc3)CC2)c(C)o1	-2.44
COC(=O)c1ccccc1NS(=O)(=O)c1c(C)nn(C)c1C	-4.12

Compound	cytotoxicity at 10 µM [%]
O=C(c1nc(=O)[nH][nH]1)N1CCC2(CCCCC2)C1	11.4
CC(C)Cc1nc(COc2ccc(N(C)C(N)=O)cc2)no1	30.5
CC(C)c1nnc(CN(C)C(c2ccc(F)cc2)c2cccnc2)o1 (configuration not stated)	4.11
O=S(=O)(N1CCCCC1)N1CCOC2(CCCC2)C1	-3.73
CCCC(C)(C)NC(=O)c1cnc(CC)s1	10.2
N#Cc1ccc(S(=O)(=O)Nc2ccccc2C#N)cn1	-2.93
CC(C)OCCC(=O)N(C)c1ccc(F)c(Cl)c1	-4.62
CC/C=C(/C)C(=O)NS(=O)(=O)c1ccc(C#N)cc1C(F)(F)F	11.8
CC(C)c1csc(C2CCCN(C(=O)c3ccc(=O)n(C)n3)C2)n1 (configuration not stated)	9.24
CCn1c(C)nnc1CN(C)C1CCN(Cc2cnc(C)cn2)C1 (configuration not stated)	14.6
COc1ccc(NC(=O)NC(C)c2nc[nH]n2)cc1 (configuration not stated)	-7.71
CSC(C)(C)CNC(=O)NCCC1CCN(C)CC1	22.3
CN1CCCC(CNC(=O)N2CCN(Cc3ccon3)CC2)C1 (configuration not stated)	15.5
CC(=O)N1CCC(C(=O)NCCN2CCC(C)CC2)CC1	12.8
O=C(NCCN1CCCCC1CO)c1cc(-c2ccccc2)on1 (configuration not stated)	-5.53
CN(CC1CCOC1)S(=O)(=O)c1cccc(C(=O)N2CCCCCC2)c1 (configuration not stated)	-0.825
CCC1CCN(CCn2cnc3c(C)csc3c2=O)CC1	-6.94
Cc1cc(C(=O)NCc2csc(N(C)C)n2)c2ccc(C)c(C)c2n1	-0.724
Cc1cc(C2CCC2)nc(NCC(C)(C)CO)n1	-2.56
Cc1nn(CC(=O)N(C)Cc2nncn2C(C)C)c(=O)c2ccccc12	3.1
COc1ccccc1OC1CCN(C(=O)c2c[nH]c(=O)[nH]c2=O)CC1	8.45
Cc1cccnc1CC(C)NC1CCSCC1 (configuration not stated)	2.28
CCN(Cc1noc(CC(C)C)n1)Cc1cc2ccc(F)cc2[nH]c1=O	3.34

Compound	cytotoxicity at 10 µM [%]
Cc1ccc(C(=O)O)c(N2Cc3cnc(C(C)(C)C)nc3C2)n1	5.67
CN(CCCc1cnn(C)c1)C(=O)C1CCC(=O)N(C2CCCC2)C1 (configuration not stated)	5.89
CN(C)CCNc1cc(-c2ncccc2Cl)c2cc[nH]c2n1	8.45
COCCCn1c(CN2CCCCO2)cnc1S(=O)(=O)C1CCCC1	4.24
COc1ccc(CN(C)c2nccc(-c3cn(C)nc3C)n2)cc1	13.6
Cc1nc(O)cc(CCNC(=O)C2CC(=O)N(CC(C)C)C2)n1 (configuration not stated)	-8.11
Cc1nc(N)sc1C(=O)N1CCCC(c2nccn2CCCN(C)C)C1 (configuration not stated)	-6.82
c1ncn(CC2CN(Cc3nc(C4CC4)no3)CCO2)n1 (configuration not stated)	-8.45
CC(NC(=O)NCCCN1CCCC1=O)c1nncn1C (configuration not stated)	-3.08
COc1cccc(-c2noc(CN3CCOCC3C)n2)c1 (configuration not stated)	-11.7
c1cncc(-c2noc(CNCC3CCCN3c3cccnn3)n2)c1 (configuration not stated)	-4.6
Cc1csc(CCNC(=O)NC(C)Cn2cccn2)n1 (configuration not stated)	-18
O=C(Cc1cccnc1)N1CCCC(n2cncn2)C1 (configuration not stated)	-13.1
OC(CN1CCC(c2ccn[nH]2)CC1)c1ccc(F)cc1F (configuration not stated)	-17.9
Cc1nccn1CC1CCCN1S(=O)(=O)Cc1cccc(F)c1 (configuration not stated)	-15.8
O=C(Nc1cccnc1N1CCCC1)C1CCS(=O)(=O)C1 (configuration not stated)	-13.1
CN(CCC(=O)N1CCc2sccc2C1)Cc1ccc2c(c1)OCCO2	-14.8
Cc1cnn(CC2CN(CC(=O)N(C)Cc3cnn(C)c3)CCO2)c1 (configuration not stated)	-18.4
Cn1nc2c(cc1=O)CN(Cc1nc(-c3ccsc3)no1)CC2	-2.21
O=C(NCCCN1CCc2ccccc2C1)c1ccccc1Cl	-13
Cc1cn2c(n1)CCC(NC(=O)c1oc(Br)cc1C)C2 (configuration not stated)	-20.8
COCc1ccc(C(=O)N2CCN(CC(C)O)CC2)cc1 (configuration not stated)	0.0264
CC(C)C(NC(N)=O)C(=O)NCc1ccc(N2CCCC2)nc1 (configuration not stated)	-16.9

Compound	cytotoxicity at 10 µM [%]
Cc1cccc(NC(=O)Cn2nc3ccccn3c2=O)c1C	-13.4
Cc1ccccc1OCC(=O)N1CCN(C2CCOC2=O)CC1 (configuration not stated)	-19.3
Cc1cnn(CCC(=O)N2CCCC(c3nc(C)c(C)s3)C2)c1 (configuration not stated)	-19.2
Cc1cc(C)n(C2CCCN(C(=O)c3c(C)noc3C)C2)n1 (configuration not stated)	-6.41
NC(=O)C1CCN(CCc2ccc(NC(=O)C3CCC3)cc2)CC1	-3.86
Cc1nn(C)c(Cl)c1C1CCCN1CCc1ccccn1 (configuration not stated)	4.6
O=C(c1cccc(CN2CCCC2)c1)N1CCCC(n2cncn2)C1 (configuration not stated)	-11.9
Cc1ccc(N2CCCC(NCc3ccncc3)C2)nn1 (configuration not stated)	2.55
CN1CCc2onc(Cn3cccc3)c2C1	7.25
CCS(=O)(=O)N1CCOC2(CCCN(c3cnccn3)C2)C1 (configuration not stated)	2.66
CCN1CCOCC12CCN(C(=O)C1CCCC1)CC2	-0.272
O=C([C@@H]1CC[C@@H]2[C@@H](CCN2Cc2cccc(F)c2)O1)N1CCCCO1	-6.71
CS(=O)(=O)N1C[C@H](C(=O)Nc2cccnc2)[C@@H]2CCO[C@@H]2C1	-104
CC(C)N1CCN(c2ccc3ccc(C(=O)NC4CCCC4)cn23)CC1	1.26
CN(C)C(=O)C1OC2(CCNCC2)c2ccccc21 (configuration not stated)	0.37
COc1ccc(CN2CCN(C(C)=O)CC3(CC(=O)N(C)C3)C2)cc1 (configuration not stated)	9.74
Nc1ncc(-c2csc(NC(=O)C[C@H]3COCCN3)n2)cn1	-2.83
CC(C)OCc1ncn2c1CN(Cc1cnn(C)c1)CCC2	6.13
COc1cccc(C2c3c(n[nH]c3C)N=C3COC(=O)C32)c1OC (configuration not stated)	-5.34
O=C(CC1[C@H]2CN(Cc3ccc(F)cc3)C[C@@H]12)N1CCCC1 (some centres not stated)	-0.744
